Measurements: ChEMBL document CHEMBL1148355, “Inhibition of group IVA cytosolic phospholipase A2 by novel 2-oxoamides in vitro, in cells, and in vivo” (J Med Chem, 2004)
Blank lines part the entries; values can stand above or below the compound they belong to.

Tests used:
Mus musculus [1] = species: Mus musculus; experiment: Tested on P388D1 macrophage-like cell line (PGE2 production) for inhibition of the GIVA PLA2 in the long-term lipopolysaccharide; format: functional, organism-based
How it was run: (§1)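 P388D1 murine macrophages plated at 10^6 cells/well and left to adhere overnight. Starved 1 h in 0.2% FCS medium. Compound added in DMSO (<0.5% v/v) 30 min before 100 ng/mL LPS for 18 h. Medium PGE2 measured by enzyme immunoassay and normalized to DMSO/LPS controls. IC50 taken from a logarithmic fit.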

[2] = molecular target: T1, Cytosolic phospholipase A2 (Homo sapiens) (UniProt P47712); experiment: Mole fraction of compound in the total substrate interface required to inhibit human GIVA PLA2 by 50%
T1 sequence (whole entry): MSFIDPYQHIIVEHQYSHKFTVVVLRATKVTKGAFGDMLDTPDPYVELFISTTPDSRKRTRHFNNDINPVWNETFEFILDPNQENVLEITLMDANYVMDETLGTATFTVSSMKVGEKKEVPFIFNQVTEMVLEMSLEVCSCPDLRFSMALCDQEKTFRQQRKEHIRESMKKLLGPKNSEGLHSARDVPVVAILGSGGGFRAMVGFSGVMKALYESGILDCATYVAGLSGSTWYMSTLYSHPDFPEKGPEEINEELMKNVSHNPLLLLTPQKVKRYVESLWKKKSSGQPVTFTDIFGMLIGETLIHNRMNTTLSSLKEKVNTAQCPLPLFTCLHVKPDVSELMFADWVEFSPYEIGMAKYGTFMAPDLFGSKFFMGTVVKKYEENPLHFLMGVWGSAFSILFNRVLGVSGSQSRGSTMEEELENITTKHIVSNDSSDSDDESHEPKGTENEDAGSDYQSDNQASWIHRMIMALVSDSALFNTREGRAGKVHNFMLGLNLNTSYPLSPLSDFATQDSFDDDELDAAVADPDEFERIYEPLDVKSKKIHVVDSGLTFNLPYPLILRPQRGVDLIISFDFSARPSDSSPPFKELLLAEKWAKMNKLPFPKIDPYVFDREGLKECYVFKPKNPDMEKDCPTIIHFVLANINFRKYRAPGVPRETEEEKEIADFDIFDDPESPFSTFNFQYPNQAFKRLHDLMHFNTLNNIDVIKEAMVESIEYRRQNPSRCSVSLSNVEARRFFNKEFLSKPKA
How it was run: (§2)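 GIVA PLA2 activity measured on mixed micelles of TX-100 (400 μM), 1-palmitoyl-2-[14C]arachidonoyl PC (97 μM) and PIP2 (3 μM, 0.6 mol %). Inhibitor surface mole fraction varied within the micelles; percent inhibition calculated relative to a DMSO control. Xi(50) is the mole fraction giving 50% inhibition, obtained by a logarithmic or linear fit.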

Rattus norvegicus [3] = experiment: Compound was tested for in vivo antiinflammatory activity in rat; format: functional, organism-based
How it was run: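 Carrageenan paw edema in Fisher 344 rats (150–200 g), both sexes. Edema induced by 0.1 mL 2% w/v carrageenan in saline, intradermal into the right footpad. Compound suspended in Tween 80/water and given ip at the same time. Rats killed at 3.5 h, injected minus uninjected paw weight taken, and % inhibition calculated vs water controls. Four concentrations tested, two groups of five; mean of two experiments.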

Rattus norvegicus [4] = experiment: Compound was tested for in vivo analgesic activity in rat; format: functional
Mus musculus [5] = species: Mus musculus; experiment: Tested on P388D1 macrophage-like cell line (AA-derived products) for inhibition of the GIVA PLA2 in the long-term lipopolysaccharide; format: functional, organism-based
[6] = molecular target: T1, Cytosolic phospholipase A2 (Homo sapiens); experiment: Percent inhibition of human GIVA PLA2 by the compound at a concentration (mole fraction) of 0.01; how it was run: as §2
Mus musculus [7] = species: Mus musculus; experiment: Compound was tested on P388D1 macrophage-like cell line (PGE2 production) for inhibition of the GIVA PLA2 in the long-term lipopolysaccharide; format: functional, organism-based; how it was run: as §1
Mus musculus [8] = species: Mus musculus; experiment: Compound was tested on P388D1 macrophage-like cell line (AA-derived products) for inhibition of the GIVA PLA2 in the long-term lipopolysaccharide; format: functional, organism-based
[9] = molecular target: T1, Cytosolic phospholipase A2 (Homo sapiens); experiment: Percent inhibition of human GIVA PLA2 by the compound at a concentration (mole fraction) of 0.08; how it was run: as §2
[10] = molecular target: T1, Cytosolic phospholipase A2 (Homo sapiens); experiment: Percent inhibition of human GIVA PLA2 by the compound at a concentration (mole fraction) of 0.05; how it was run: as §2
[11] = molecular target: T1, Cytosolic phospholipase A2 (Homo sapiens); experiment: Percent inhibition of human GIVA PLA2 by the compound at a concentration (mole fraction) of 0.02; how it was run: as §2
[12] = in the assay text read “of 0.091” for “of 0.01”

IC50 (Mus musculus [1]): 7.8 µM
X1(50) [2]: 0.017
EC50 (Rattus norvegicus [3]): 0.01 mmol/kg
IC50 (Mus musculus [5]): 8.6 µM
Compound: CCCCCCCCCCCCCCC(=O)C(=O)NCCCC(=O)O
Analgesic activity (Rattus norvegicus [4]): 93%

inhibition [6, 12]: 24%
Compound: CCCCCCCCCCCCCC(=O)C(=O)N1CCC[C@H]1CCC(=O)O

inhibition [6, 12]: 0%
Compound: CCCCCCCCCCC(=O)C(=O)N1CCC[C@H]1CCC(=O)O

inhibition [6]: 0%
Compound: CCCCCCCCCCCCCC(=O)C(N)=O

IC50 (Mus musculus [7]): 10 µM
X1(50) [2]: 0.017
IC50 (Mus musculus [8]): 4.6 µM
EC50 (Rattus norvegicus [3]): 0.008 mmol/kg
Compound: CCCCCCCCCCCCCC(=O)C(=O)N[C@H](CCC(=O)O)CC(C)C
Analgesic activity (Rattus norvegicus [4]): 69%

X1(50) [2]: 0.047
Compound: CCCCCCCCCCOC[C@@H](CCC(=O)O)NC(=O)C(=O)CCCCCCCCCC

X1(50) [2]: 0.035
Compound: CCCCCCCCCCCCCC(=O)C(=O)N[C@H](CCC(=O)O)Cc1ccccc1

inhibition [6]: 0%
Compound: CCCCCCCCCCCCCCCCNC(=O)C(=O)CC

IC50 (Mus musculus [7]): 5.8 µM
X1(50) [2]: 0.009
IC50 (Mus musculus [8]): 7.6 µM
EC50 (Rattus norvegicus [3]): 0.1 mmol/kg
Compound: CCCCCCCCCCC(=O)C(=O)N[C@@H](CCCC)CCC(=O)O
Analgesic activity (Rattus norvegicus [4]): 63%

X1(50) [2]: 0.045
Compound: CCCCCCCCCCOC[C@H](CCC(=O)O)NC(=O)C(=O)CCCCCCCCCC

inhibition [9]: 22%
Compound: CCCCCCCCCCCCCCCC(=O)NCCCC(=O)O

inhibition [6]: 0%
Compound: NC(=O)C(=O)CCCCc1ccccc1

inhibition [6, 12]: 24%
Compound: CCCCCCC(=O)C(=O)N[C@H](CCC(=O)O)Cc1ccccc1

X1(50) [2]: 0.021
Compound: CCCCCCCCCCCCCC(=O)C(=O)N[C@@H](C)CCC(=O)O

inhibition [6]: 0%
Compound: CCCCCCCC/C=C\CCCCCCCCNC(=O)C(=O)CCCCC

inhibition [10]: 0%
Compound: CCCCCCC(=O)C(=O)NCCCC(=O)O

inhibition [10]: 0%
Compound: CCCCCCCC/C=C\CCCCCCCCNC(=O)C(=O)CCCCCCCCCCCCCC

X1(50) [2]: 0.01
Compound: CCCCCCCCCCCCCC(=O)C(=O)N[C@@H](CCCC)CCC(=O)O

inhibition [11]: 22%
Compound: CCCCCCCCCCCCCCC(=O)C(=O)NCCCCC

X1(50) [2]: 0.021
Compound: CCCCCCCCCCC(=O)C(=O)N[C@H](CCC(=O)O)CC(C)C

inhibition [9]: 0%
Compound: CCCCCCCCCCCCCCC(=O)C(=O)NCCCC(=O)OC

X1(50) [2]: 0.068
Compound: CCCCCCCCCCC(=O)C(=O)N[C@H](CCCC)CCC(=O)O
